According to article PMC3949619 (Bioorganic & medicinal chemistry, 2013):
pIC50: −log10 of the molar value.

Experiments:
[1] = tested on: KBH5.0 (overexpresses BCRP); experiment: MTT-microtiter plate tetrazolinium cytotoxicity assay; format: cell-based, human; conditions: inferred from cytotoxicity in KBH5.0 versus parent KB3-1
[2] = tested on: KBV-1 (overexpresses the efflux transporter MDR1); experiment: as above; format: cell-based, human; conditions: inferred from cytotoxicity in KBV-1 versus parent KB3-1
[3] = tested on: d(TTAGGG)4 quadruplex DNA; experiment: UV melting of quadruplex DNA; format: binding, human; conditions: range over 50 and 150 mM K+ and over the compounds named together
Outline: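 d(TTAGGG)4 at 5 μM strand, annealed at 90 °C for 5 min and slowly cooled over 4 h; test compound 20 μM. Buffer: 10 mM potassium phosphate, pH 7.5, plus KCl at 32 mM (50 mM K+) or 132 mM (150 mM K+). Absorbance read at 295 nm in 0.5 °C steps with 1 min equilibration. Ttran taken from the first-derivative minimum. ΔTtran is the shift against DNA alone, ±1.0 °C.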

[4] = qualitative statement of the introduction; no reference given; cited from earlier work
[5] = in vivo; cited from earlier work
[6] = tested on: KB3-1; conditions: read-out: IC50 against KB3-1 cells; range for compounds 1 and 2 together; cited from earlier work
[7] = tested on: human breast cancer xenograft (MDA-MB-435); conditions: MDA-MB-435 human breast cancer xenograft, athymic nude mice; cited from earlier work

Row | SMILES | substrate for BCRP efflux transporter [1] | substrate for MDR1 efflux transporter [2] | ΔTtran of quadruplex DNA (range given) [3] | further results
1 | NCC[C@@H]1NC(=O)c2coc(n2)-c2coc(n2)-c2cccc(c2)-c2cccc(c2)-c2nc(co2)-c2nc(co2)CNC1=O [Compound 20] | substrates | substrates | 8.4–14.6 °C | –
2 | CC(C)[C@@H]1NC(=O)c2coc(n2)-c2coc(n2)-c2coc(n2)[C@H](C(C)C)NC(=O)c2coc(n2)-c2coc(n2)-c2coc1n2 [HXDV] | – | – | – | aqueous solubility [4]: poor aqueous solubility
3 | O=C1N[C@@H](Cc2ccccc2)C(=O)NCc2coc(n2)-c2coc(n2)-c2cccc(c2)-c2cccc(c2)-c2nc(co2)-c2nc1co2 [Compound 18] | – | – | 1.1–2.8 °C | –
4 | CC(C)[C@@H]1NC(=O)c2coc(n2)-c2coc(n2)-c2cccc(c2)-c2cccc(c2)-c2nc(co2)-c2nc(co2)CNC1=O [Compound 17] | – | – | 4.1–6.4 °C | –
5 | O=C1CNC(=O)c2coc(n2)-c2coc(n2)-c2cccc(c2)-c2cccc(c2)-c2nc(co2)-c2nc(co2)CN1 [Compound 16] | substrates | substrates | 4.1–6.4 °C | –
6 | CC(C)[C@@H]1NC(=O)c2coc(n2)-c2coc(n2)-c2coc(n2)[C@H](CCN(C)C)NC(=O)c2coc(n2)-c2coc(n2)-c2coc1n2 [YAK-1-161] | – | – | – | well tolerated dose levels [5]: ≤ 45 mg/kg
7 | CC(C)(C)OC(=O)NCC[C@@H]1NC(=O)c2coc(n2)-c2coc(n2)-c2cccc(c2)-c2cccc(c2)-c2nc(co2)-c2nc(co2)CNC1=O [Compound 19] | – | – | 1.1–2.8 °C | –
8 | CN(C)CC[C@@H]1NC(=O)c2coc(n2)-c2coc(n2)-c2cccc(c2)-c2cccc(c2)-c2nc(co2)-c2nc(co2)CNC1=O [Compound 21] | substrates | substrates | 8.4–14.6 °C | –
9 | CC(C)[C@@H]1NC(=O)c2coc(n2)-c2coc(n2)-c2coc(n2)C/C=C/c2coc(n2)-c2coc(n2)-c2coc1n2 [METV] | – | – | – | aqueous solubility [4]: poor aqueous solubility
10 | CN(C)CCc1cc2cc(c1)CNC(=O)c1coc(n1)-c1coc(n1)-c1cccc(n1)-c1nc(co1)-c1nc(co1)C(=O)NC2 [Compound 2] | – | – | – | pIC50 [6]: 7.40 to 7.52; %T/C value [7]: 27.7%
